Source: ChEMBL document CHEMBL3272019, “Synthesis and some properties and antitumor effects of the actinomycin lactam analog, (di(1-L-alpha, beta-diaminopropionic))actinomycin D1” (1976)
≈ marks a conversion by molar mass, not a printed value. Calls of active or inactive are those of the source. No cut-off for these calls is given here.

Experiments:
[1] = tested on: Calf thymus DNA; experiment: Binding affinity to calf thymus DNA at 25 uM by visible and near-UV CD spectrophotometry; type: nucleic-acid assay; details: Bos taurus
In short: (§1)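 CD spectra, visible and near-UV, of 25.0 µM drug alone and with DNA (calf thymus or PM2, 0.52 mM as nucleotide phosphorus) in 0.01 M sodium phosphate, pH 7.0. Recorded at about 23° in tandem 1-cm cylindrical quartz cells. Drug concentration was set spectrophotometrically at 440 nm.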

[2] = tested on: Pseudoalteromonas phage PM2; experiment: Binding affinity to bacteriophage PM2 DNA at 25 uM by visible and near-UV CD spectrophotometry; in short: as §1
[3] = tested on: Calf thymus DNA; experiment: Binding affinity to calf thymus DNA at 37.1 uM by visible and near-UV CD spectrophotometry; type: nucleic-acid assay; details: Bos taurus
In short: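 Visible/near-UV CD of 37.1 µM drug, free and with calf thymus DNA at 0.53 mM nucleotide phosphorus, in 0.01 M sodium phosphate pH 7.0 at about 23°. Tandem 1-cm quartz cells were used. Concentration was fixed from absorbance at 440 nm (ε 23585 M⁻¹ cm⁻¹).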

[4] = tested on: Bacillus subtilis; experiment: Antibacterial activity against Bacillus subtilis Marburg assessed as growth inhibition; type: functional
[5] = tested on: Staphylococcus aureus; experiment: Antibacterial activity against Penicillin-resistant Staphylococcus aureus assessed as growth inhibition; type: functional
[6] = tested on: Sarcina; experiment: Antibacterial activity against Sarcina subflava assessed as growth inhibition; type: functional
[7] = tested on: L1210; experiment: Antitumor activity against mouse L1210 cells allografted in BDF1 mouse assessed as mean survival time at 0.0125 mg/kg/injection, ip administered daily for 9 days (reference value: 9.6 days); type: functional; details: route intraperitoneal
[8] = tested on: L1210; experiment: Antitumor activity against mouse L1210 cells allografted in BDF1 mouse assessed as mean survival time at 0.15 mg/kg/injection, ip administered intermittently on days 1, 5 and 9 (reference value: 9.6 days); type: functional; details: route intraperitoneal
[9] = tested on: L1210; experiment: Antitumor activity against mouse L1210 cells allografted in BDF1 mouse assessed as mean survival time at 0.2 mg/kg/injection, ip administered as single dose (reference value: 9.6 days); type: functional; details: route intraperitoneal
[10] = tested on: L1210; experiment: Antitumor activity against mouse L1210 cells allografted in BDF1 mouse assessed as increase in life span at 0.0125 mg/kg/injection, ip administered daily for 9 days; type: functional; details: 216 h, route intraperitoneal
[11] = tested on: L1210; experiment: Antitumor activity against mouse L1210 cells allografted in BDF1 mouse assessed as increase in lifespan at 0.15 mg/kg/injection, ip administered intermittently on days 1, 5 and 9; type: functional; details: route intraperitoneal
[12] = tested on: L1210; experiment: Antitumor activity against mouse L1210 cells allografted in BDF1 mouse assessed as increase in life span at 0.2 mg/kg/injection, ip administered as single dose; type: functional; details: route intraperitoneal
[13] = tested on: P388; experiment: Antitumor activity against mouse P388 cells allografted in BDF1 mouse assessed as mean survival time at 0.1 mg/kg/injection, ip administered daily for 9 days (reference value: 10.5 days); type: functional; details: route intraperitoneal
In short: (§2)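 P388 leukaemia: 10⁶ cells implanted ip on day 0 into groups of eight male BDF mice. Dosing was ip daily on days 1–9, on days 1, 5 and 9, or as a single day-1 dose, over four- to fivefold dose ranges. Median survival time (range of deaths) and percent increase in life-span were recorded, with survivors/total counted at day 60.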

[14] = tested on: P388; experiment: Antitumor activity against mouse P388 cells allografted in BDF1 mouse assessed as mean survival time at 0.15 mg/kg/injection, ip administered intermittently on days 1, 5 and 9 (reference value: 10.5 days); type: functional; details: route intraperitoneal; in short: as §2
[15] = tested on: P388; experiment: Antitumor activity against mouse P388 cells allografted in BDF1 mouse assessed as mean survival time at 0.2 mg/kg/injection, ip administered as single dose (reference value: 10.5 days); type: functional; details: route intraperitoneal; in short: as §2
[16] = tested on: P388; experiment: Antitumor activity against mouse P388 cells allografted in BDF1 mouse assessed as increase in life span at 0.1 mg/kg/injection, ip administered daily for 9 days measured on day 60; type: functional; details: route intraperitoneal; in short: as §2
[17] = tested on: P388; experiment: Antitumor activity against mouse P388 cells allografted in BDF1 mouse assessed as increase in life span at 0.15 mg/kg/injection, ip administered intermittently on days 1, 5 and 9 measured on day 60; type: functional; details: 1440 h, route intraperitoneal; in short: as §2
[18] = tested on: P388; experiment: Antitumor activity against mouse P388 cells allografted in BDF1 mouse assessed as increase in life span at 0.2 mg/kg/injection, ip administered as single dose measured on day 60; type: functional; details: 1440 h, route intraperitoneal; in short: as §2
[19] = tested on: B16; experiment: Antitumor activity against mouse B16 cells allografted in BDF1 mouse assessed as mean survival time at 0.05 mg/kg/injection, ip administered daily for 9 days (reference value: 28 days); type: functional; details: route intraperitoneal
In short: (§3)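 B16 melanoma in mice, standard screening method. Schedules were daily on days 1–9, on days 1, 5 and 9, or a single day-1 injection, each over a four- to fivefold dose range. Survival time (range of individual deaths) was recorded, percent increase in life-span computed against untreated controls, and survivors tallied.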

[20] = tested on: B16; experiment: Antitumor activity against mouse B16 cells allografted in BDF1 mouse assessed as mean survival time at 0.075 mg/kg/injection, ip administered intermittently on days 1, 5 and 9 (reference value: 28 days); type: functional; details: route intraperitoneal; in short: as §3
[21] = tested on: B16; experiment: Antitumor activity against mouse B16 cells allografted in BDF1 mouse assessed as mean survival time at 0.05 mg/kg/injection, ip administered as single dose (reference value: 28 days); type: functional; details: route intraperitoneal; in short: as §3
[22] = tested on: B16; experiment: Antitumor activity against mouse B16 cells allografted in BDF1 mouse assessed as increase in life span at 0.05 mg/kg/injection, ip administered daily for 9 days measured on day 60; type: functional; details: route intraperitoneal; in short: as §3
[23] = tested on: B16; experiment: Antitumor activity against mouse B16 cells allografted in BDF1 mouse assessed as increase in life span at 0.075 mg/kg/injection, ip administered intermittently on days 1, 5 and 9 measured on day 60; type: functional; details: 1440 h, route intraperitoneal; in short: as §3
[24] = tested on: B16; experiment: Antitumor activity against mouse B16 cells allografted in BDF1 mouse assessed as increase in life span at 0.05 mg/kg/injection, ip administered as single dose measured on day 60; type: functional; details: 1440 h, route intraperitoneal; in short: as §3

Cc1c2oc3c(C)ccc(C(=O)N[C@H]4CNC(=O)[C@H](C(C)C)N(C)C(=O)CN(C)C(=O)[C@@H]5CCCN5C(=O)[C@@H](C(C)C)NC4=O)c3nc-2c(C(=O)N[C@H]2CNC(=O)[C@H](C(C)C)N(C)C(=O)CN(C)C(=O)[C@@H]3CCCN3C(=O)[C@@H](C(C)C)NC2=O)c(N)c1=O
Activity [1]: Active | Activity [2]: Active | Activity [3]: Active | MIC [4]: 0.9 µg/mL (≈ 0.734 µM) | IC50 ([4]; read-out: ID50 (the source's name)): 0.4 µg/mL (≈ 0.326 µM) | MIC [5]: 0.35 µg/mL (≈ 0.286 µM) | MIC [6]: 0.35 µg/mL (≈ 0.286 µM) | MST [7]: 11.2 days | MST [8]: 11 days | MST [9]: 11.8 days | ILS at 0.0125 mg/kg [10]: 17% | ILS at 0.15 mg/kg [11]: 14% | ILS at 0.2 mg/kg [12]: 22% | MST [13]: 14.5 days | MST [14]: 14 days | MST [15]: 14 days | ILS at 0.1 mg/kg [16]: 38% | ILS at 0.15 mg/kg [17]: 33% | ILS at 0.2 mg/kg [18]: 33% | MST [19]: 30 days | MST [20]: 32 days | MST [21]: 29 days | ILS at 0.05 mg/kg [22]: 7% | ILS at 0.075 mg/kg [23]: 14% | ILS at 0.05 mg/kg [24]: 4%
